In ChEMBL document CHEMBL5150059, “Transcriptional Inhibition of MicroRNA miR-122 by Small Molecules Reduces Hepatitis C Virus Replication in Liver Cells” (J Med Chem, 2022):
The source made the active and inactive calls. The calls are words filed in the database; no cut-off is given here.

Tests used:
microRNA 122 [1] = experiment: Inhibition of miR-122 in human Huh-7 cells expressing renilla luciferase gene assessed as relative luciferase unit after 48 hrs by dual luciferase assay relative to control; format: cell-based; set-up: concentration or dose not given beside the values
Summary of the method: (§1)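 Huh7-miR122 stable line (miR-122 site in the Renilla luciferase 3′ UTR, kept in 500 μg/mL G418), seeded 15,000/well. After overnight incubation, treated 48 h with compound or DMSO (0.1% final) in triplicate. Renilla and firefly read by dual luciferase; Renilla normalized to firefly. Dose–response used for EC50.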

[2] = Effect on non-miR-122 pathway in human Huh-7 cells harboring psi-check empty vector assessed as increase in luminescence at 10 uM after 48 hrs by dual luciferase assay relative to control; format: functional
Summary of the method: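 Huh7 cells transfected with psiCHECK-empty reporter (miR-122 site replaced by a non-targeted linker) for 2 h. Medium then replaced with compound at 10 μM or DMSO (0.1% final), in triplicate. Renilla/firefly read by dual luciferase after 48 h, normalized to DMSO. At least three independent experiments, mean ± SD.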

Renilla = experiment: Inhibition of recombinant renilla luciferase at 10 uM using coelenterazine as substrate incubated for 10 mins by luminescence based microplate reader analysis relative to control; values are per cent of control
Hepatitis C virus = experiment: Antiviral activity against HCV infected in human Huh7.5 cells assessed as reduction in viral RNA expression at 10 uM pretreated for 1 hr followed by viral infection and measured after 48 hrs by RT-qPCR analysis; format: functional, Hepacivirus hominis; set-up: scale not given: the % may be the effect or the level left; conditions: time 49 hrs
Summary of the method: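 Huh7.5 cells pretreated 1 h with compound (10 μM) or DMSO, then infected with HCV (MOI 0.5) in compound-containing DMEM; medium replaced with compound medium at 5 h post-infection. At 48 h post-infection, RNA extracted. HCV and 18S RNA copy numbers quantified by RT-qPCR against standards. HCV RNA normalized to 18S, then to DMSO control.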

Huh-7 [3] = experiment: Inhibition of pGL3-miR-122 (unknown origin) promotor activity transfected in human Huh-7 cells at 25 uM after 48 hrs by Bright-glo luciferase assay; format: cell-based
Summary of the method: (§2)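 Huh7 cells transfected 3 h with pGL3-miR122 promoter–firefly reporter, parent or with transcription-factor site mutated/deleted. Then treated 48 h with 25 μM compound or 0.1% DMSO, in triplicate. Read by Bright-Glo luminescence; XTT viability assayed in parallel. Luminescence divided by viability, normalized to DMSO per reporter. Three independent experiments.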

microRNA 122 [4] = experiment: Inhibition of miR-122 in human Huh-7 cells assessed as reduction in E-cadherin expression at 25 uM incubated for 48 hrs by Western blot analysis; format: cell-based
Summary of the method: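 Huh7 cells treated 48 h at 37 °C with compound or DMSO (0.1% final), then lysed and run on 10% SDS-PAGE. Transferred to PVDF, blocked in 5% BSA/TBST. Probed overnight at 4 °C with anti-E-cadherin or anti-GAPDH (1:1000), then HRP anti-rabbit (1:2500), and detected by chemiluminescence. GAPDH used as internal control.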

microRNA 122 [5] = experiment: Inhibition of miR-122 in human Huh-7 cells assessed as reduction in mature miR-122 levels at 25 uM after 48 hrs by RT-qPCR analysis; format: cell-based
Summary of the method: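 Huh7 cells treated 48 h with 25 μM compound or 0.1% DMSO, then total RNA isolated. 15 ng reverse-transcribed with TaqMan miRNA RT primers for miR-122 or RNU19. TaqMan qPCR run over 40 cycles in triplicate. Relative level from 2^−ΔΔCt versus RNU19 and DMSO. Three independent experiments.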

[6] = Binding affinity to recombinant C-terminal His-tagged […] (147 to 377 residues) (unknown origin) expressed in Escherichia coli by spectrofluorometer analysis; set-up: species or system Homo sapiens
Summary of the method: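 His-tagged HNF4α ligand-binding domain (aa 147–377) expressed and purified from E. coli. 200 nM protein in PBS pH 7.4 titrated with increasing compound at 25 °C. Intrinsic Trp/Tyr fluorescence read at 330 nm (excitation 280 nm), corrected for buffer and ligand alone. Intensity change versus concentration fitted to Hill equation for KD. Two independent experiments.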

Huh-7 [7] = experiment: Inhibition of pGL3-miR-122 (unknown origin) promotor activity transfected in Huh-7 cells harboring HNF1alpha mutant assessed as reduction in luciferase activity at 25 uM after 48 hrs by Bright-glo luciferase assay; format: cell-based; summary of the method: as §2
Huh-7 [8] = experiment: Inhibition of pGL3-miR-122 (unknown origin) promotor activity transfected in Huh-7 cells harboring HNF6 mutant assessed as reduction in luciferase activity at 25 uM after 48 hrs by Bright-glo luciferase assay; format: cell-based; summary of the method: as §2
microRNA 122 [9] = experiment: Inhibition of miR-122 in human Huh-7 cells expressing renilla luciferase gene after 48 hrs by dual luciferase assay; format: cell-based; summary of the method: as §1
HEK293 = experiment: Inhibition of […] (unknown origin) transfected in HEK293 cells coexpressing CYP26A1 assessed as reduction in luciferase expression at 25 uM after 48 hrs dual luciferase assay; format: cell-based; conditions: Homo sapiens
Summary of the method: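 HEK293T cells (no endogenous HNF4α) co-transfected for 4 h with CYP26A1 promoter–firefly luciferase reporter, HNF4α expression plasmid and Renilla control plasmid. Then treated 48 h with 25 μM compound or DMSO (0.25% final). Read by dual luciferase assay, normalized to DMSO.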

Huh-7 [10] = experiment: Inhibition of pGL3-miR-122 (unknown origin) promotor activity transfected in Huh-7 cells harboring AP-1 mutant assessed as reduction in luciferase activity at 25 uM after 48 hrs by Bright-glo luciferase assay; format: cell-based; summary of the method: as §2
microRNA 122 [11] = experiment: Inhibition of miR-122 in human Huh-7 cells assessed as reduction in primary miR-122 expression at 25 uM incubated for 48 hrs by RT-qPCR analysis; format: cell-based
Summary of the method: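 Huh7 cells treated 48 h with 25 μM compound or 0.1% DMSO. 50 ng total RNA reverse-transcribed with iScript. TaqMan qPCR run for pri-miR-122 and GAPDH in triplicate. Relative level from 2^−ΔΔCt normalized to GAPDH and DMSO. Three independent experiments.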

Huh-7 [12] = experiment: Cytotoxicity against human Huh-7 cells assessed as reduction in cell viability at 10 to 25 uM after 48 hrs by XTT assay; format: toxicity, cell-based; conditions: huh-7, 48 h, dose 10-25 µM
Summary of the method: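 Huh7 cells given compound for 48 h, then XTT reagent activated with menadione. Absorbance at 450 nm minus 630 nm read immediately and after 4 h; viability taken as the difference between the two readings.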

Huh-7 [13] = experiment: Inhibition of pGL3-miR-122 (unknown origin) promotor activity transfected in Huh-7 cells harboring HNF4alpha mutant by measuring reversal of mir-122 activity at 25 uM after 48 hrs by Bright-glo luciferase assay; format: cell-based; summary of the method: as §2
Huh-7 [14] = experiment: Inhibition of pGL3-miR-122 (unknown origin) promotor activity transfected in Huh-7 cells harboring HNF3beta mutant assessed as reduction in luciferase activity at 25 uM after 48 hrs by Bright-glo luciferase assay; format: cell-based; summary of the method: as §2

Compound	residual activity (Renilla)	Activity (microRNA 122 [1])	also measured
COc1cc(C)c(C(C)C)cc1S(=O)(=O)n1cnc(Cl)c1Cl		4%	
COc1cc(C)c(C(C)C)cc1S(=O)(=O)n1cccc1		29%	
COc1cc(C)c(C(C)C)cc1S(=O)(=O)n1ccc(C)n1		44%	
COc1cc(C)c(C(C)C)cc1S(=O)(=O)n1cnc(-c2ccccc2)c1		35%	
COc1cc(C)c(C(C)C)cc1S(=O)(=O)Nc1ccccc1		47%	
CCNS(=O)(=O)c1cc(C(C)C)c(C)cc1OC		42%	
COc1cc(C)c(C(C)C)cc1S(=O)(=O)N(C)C		42%	
COc1cc(C)c(C(C)C)cc1S(=O)(=O)Nc1ccccc1C		32%	
CCc1nccn1S(=O)(=O)c1cc(C(C)C)c(C)cc1OC		40%	
COc1cc(C)c(C(C)C)cc1S(=O)(=O)n1ccnc1		33%	
COc1cc(C)c(C(C)C)cc1S(=O)(=O)n1cc(C)cn1		32%	
COc1cc2c(cc1S(=O)(=O)n1cnc(C)c1)CCCC2		33.3%	
Cc1ccc([N+](=O)[O-])cc1S(=O)(=O)n1c(C)nc2ccccc21			Kd [6]: 832 nM; inhibition (HEK293): 50%
COc1cc(C)c(C)cc1S(=O)(=O)n1cnc(C)c1		32%	

Further lines, with some results ahead:

residual activity (Renilla)	Compound	Activity (microRNA 122 [1])	also measured
100%	COc1cc(C)c(C(C)C)cc1S(=O)(=O)N(C)c1ccc(C)cc1	82%	Activity [2]: 218%
70%	CCOc1cc(C)c(C(C)C)cc1S(=O)(=O)n1cnc(C)c1	74%	
78%	COc1cc(C)c(C(C)C)cc1S(=O)(=O)N(C)c1cccc(C)c1	122%	Activity [2]: 103%
94%	COc1cc(C)c(C(C)C)cc1S(=O)(=O)n1ccc2ccccc21	55%	
45%	COc1cc(C)c(C(C)C)cc1S(=O)(=O)n1cnc2ccccc21	75%	
87%	COc1cc(C)c(C(C)C)cc1S(=O)(=O)n1ccc(C)c1	57%	
8%	COc1cc(C)c(C(C)C)cc1S(=O)(=O)Nc1ccccn1	88%	
93%	COc1cc(C)c(C(C)C)cc1S(=O)(=O)N(C)c1cccc(C)c1C	80%	Activity [2]: 225%
100%	COc1cc(C)c(C(C)C)cc1S(=O)(=O)N(C)c1ccccn1	89%	Activity [2]: 88%
100%	COc1cc(C)c(C(C)C)cc1S(=O)(=O)N(C)c1ccccc1C	104%	Activity (Hepatitis C virus): 88%; Activity (Huh-7 [3]): Active; inhibition (microRNA 122 [4]): Active; inhibition (microRNA 122 [5]): 38%; Kd [6]: 439 nM; inhibition (Huh-7 [7]): Active; inhibition (Huh-7 [8]): Active; EC50 (microRNA 122 [9]): 11000 nM; inhibition (HEK293): 50%; inhibition (Huh-7 [10]): Active; inhibition (microRNA 122 [11]): 59%; Activity (Huh-7 [12]): Non-Toxic; Activity [2]: 90%; inhibition (Huh-7 [13]): 64%; inhibition (Huh-7 [14]): Active
17%	COc1cc(C)c(C(C)C)cc1S(=O)(=O)Nc1ncccc1C	135%	
100%	COc1cc(C)c(C(C)C)cc1S(=O)(=O)N(C)c1ncccc1C	64%	Activity [2]: 87%
80%	COc1cc(C)ccc1S(=O)(=O)n1cnc(C)c1	24%	
80%	COc1cc(C)c(C(C)C)cc1S(=O)(=O)n1cnc(C)c1	100%	Activity [2]: 127%
100%	COc1cc(C)c(C(C)C)cc1S(=O)(=O)N(C)c1cccc(C)n1	107%	Activity [2]: 117%
2%	COc1cc(C)c(C(C)C)cc1S(=O)(=O)Nc1cccc(C)n1	89%	
97%	C#CCOc1cc(C)c(C(C)C)cc1S(=O)(=O)n1cnc(C)c1	50%	
100%	COc1cc(C)c(C(C)C)cc1S(=O)(=O)N(C)c1cc(C)ccc1C	77%	Activity [2]: 245%
67%	COc1cc(C)c(C(C)C)cc1S(=O)(=O)n1cnc([N+](=O)[O-])c1	61.1%	
